Measurements from ChEMBL document CHEMBL2311397, “Design and synthesis of cyclopropylamide analogues of combretastatin-A4 as novel microtubule-stabilizing agents” (J Med Chem, 2013).
Activity calls are given as the source filed them. The rule behind the calls is not given here.

What was measured:
SW480 = assay: Cytotoxicity against human SW480 cells after 48 hrs by MTT assay; type: functional, cell-based; conditions: Homo sapiens, SW480, 48 h
In short: (§1)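 Log-phase cells (40000–50000 cells/mL) grown in DMEM with 10% fetal calf serum (5% CO2, 37 °C) and exposed 48 h to five concentrations, 3–5 replicates. Read-out was MTT with absorbance at 570 nm; IC50 reported as mean ± SD of three independent experiments. Resistant A549 and HeLa sublines were made by stepwise paclitaxel selection; resistance index = IC50(resistant)/IC50(sensitive).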

A549 [1] = assay: Antitumor activity against human A549 cells xenografted in BALB/c nude mouse assessed as tumor growth inhibition at 500 mg/kg, ig measured on day 16; type: functional; conditions: A549, po, 384 h, route intragastric, read-out: TGI
In short: (§2)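 Male BALB/c nude mice, 5 weeks old (18–20 g), implanted subcutaneously in the right armpit with A549 tumor fragments (3 mm3). On day 13, at 100–200 mm3, daily intragastric dosing began: 100 or 500 mg/kg test compound, or 30 mg/kg paclitaxel, in Tween-80 diluted with saline. Vehicle given ip. Tumor volume and body weight followed; n = 6; inhibition rate at day 16.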

A549 [2] = assay: Cell cycle arrest in human A549 cells assessed as accumulation at G2/M phase at 1 uM after 24 hrs by propidium iodide staining-based flow cytometry (reference value: 2.78 %); type: functional
K562 = assay: Cytotoxicity against human K562 cells after 48 hrs by MTT assay; type: functional, cell-based; conditions: Homo sapiens, K562, 48 h; in short: as §1
A549 [3] = assay: Cell cycle arrest in human A549 cells assessed as accumulation at G2/M phase at 0.1 uM after 24 hrs by propidium iodide staining-based flow cytometry (reference value: 2.78 %); type: functional
A549 [4] = assay: Cell cycle arrest in human A549 cells assessed as accumulation at S phase at 1 uM after 24 hrs by propidium iodide staining-based flow cytometry (reference value: 9.12 %); type: functional
A549 [5] = assay: Cell cycle arrest in human A549 cells assessed as accumulation at G1 phase at 0.1 uM after 24 hrs by propidium iodide staining-based flow cytometry (reference value: 87.56 %); type: functional
A549 [6] = assay: Induction of apoptosis in human A549 cells assessed as viable cells at 10 uM after 24 hrs by annexin V-FITC/propidium iodide staining-based flow cytometry (reference value: 94.08%); type: functional; conditions: A549, 24 h, read-out: Activity
A549 [7] = assay: Induction of apoptosis in human A549 cells assessed as viable cells at 1 uM after 24 hrs by annexin V-FITC/propidium iodide staining-based flow cytometry (reference value: 94.08%); type: functional; conditions: A549, 24 h, read-out: Activity
A549 [8] = assay: Induction of apoptosis in human A549 cells assessed as necrotic cells at 10 uM after 24 hrs by annexin V-FITC/propidium iodide staining-based flow cytometry (reference value: 2.76%); type: functional
A549 [9] = assay: Antitumor activity against human A549 cells xenografted in BALB/c nude mouse assessed as tumor growth inhibition at 100 mg/kg, ig measured on day 16; type: functional; conditions: A549, po, 384 h, route intragastric, read-out: TGI; in short: as §2
A549 [10] = assay: Effect on chromosomal alteration in human A549 cells at 10 uM after 22 hrs by DAPI/FITC staining-based laser fluorescence confocal microscopic analysis; type: functional, cell-based
In short: (§3)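 Confocal imaging of A549 cells exposed for 22 h to compound or vehicle (0.2% DMSO final), added at 70% confluency after overnight growth. Fixation followed by 0.5% Triton X-100 permeabilization and 10% goat serum blocking; tubulin stained with FITC anti-α-tubulin (1:100, 2 h, 37 °C), nuclei counterstained with DAPI. Wide-field images taken at 10–15 random slide locations.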

A549 [11] = assay: Cell cycle arrest in human A549 cells assessed as accumulation at G2/M phase at 10 uM after 24 hrs by propidium iodide staining-based flow cytometry (reference value: 2.78 %); type: functional
A549 [12] = assay: Induction of apoptosis in human A549 cells early apoptotic cells at 5 uM after 24 hrs by annexin V-FITC/propidium iodide staining-based flow cytometry (reference value: 0.73 %); type: functional
A549 [13] = assay: Cell cycle arrest in human A549 cells assessed as accumulation at S phase at 10 uM after 24 hrs by propidium iodide staining-based flow cytometry (reference value: 9.12 %); type: functional
A549 [14] = assay: Cell cycle arrest in human A549 cells assessed as accumulation at G2/M phase at 5 uM after 24 hrs by propidium iodide staining-based flow cytometry (reference value: 2.78 %); type: functional
A549 [15] = assay: Induction of apoptosis in human A549 cells assessed as viable cells at 5 uM after 24 hrs by annexin V-FITC/propidium iodide staining-based flow cytometry (reference value: 94.08%); type: functional; conditions: A549, 24 h, read-out: Activity
A549 [16] = assay: Induction of apoptosis in human A549 cells assessed as late apoptotic cells at 5 uM after 24 hrs by annexin V-FITC/propidium iodide staining-based flow cytometry (reference value: 1.02%); type: functional
A549 [17] = assay: Cell cycle arrest in human A549 cells assessed as accumulation at G1 phase at 10 uM after 24 hrs by propidium iodide staining-based flow cytometry (reference value: 87.56 %); type: functional
A549 [18] = assay: Cell cycle arrest in human A549 cells assessed as accumulation at G1 phase at 5 uM after 24 hrs by propidium iodide staining-based flow cytometry (reference value: 87.56 %); type: functional
A549 [19] = assay: Antimitotic activity against human A549 cells assessed as cell mitotic arrest at 5 uM after 22 hrs by DAPI/FITC staining-based laser fluorescence confocal microscopic analysis (reference value: 1.1 %); type: functional
A549 [20] = assay: Effect on chromosomal alteration in human A549 cells at 10 uM after 22 hrs by DAPI/FITC staining-based laser fluorescence confocal microscopic analysis
Tubulin (Homo sapiens) = Tubulin (Homo sapiens) (UniProt P68371+Q9H4B7+P0DPH7+P68366+Q13509+Q71U36+P04350+Q3ZCM7+P07437+P68363+Q9BQE3+Q6PEY2+Q13885+Q9BVA1+Q9BUF5); assay: (§4) Activation of tubulin (unknown origin) polymerization; type: protein-complex assay
In short: (§5)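 Purified brain tubulin (kit), final 3.0 mg/mL, in 80.0 mM PIPES sesquisodium pH 6.9, 2.0 mM MgCl2, 0.5 mM EGTA, 1 mM GTP, 10.2% glycerol; components prewarmed to 37 °C, reaction started by adding tubulin. A340 read each minute for 1 h. Single-point % stimulation used 10 μM compound; EC50 from 3.75, 7.5, 15, 30, 60 μM.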

Tubulin = assay: as §4; type: protein-complex assay, Homo sapiens; in short: as §5
A549 [21] = assay: Effect on spindle microtubule dynamics in human A549 cells at 10 uM after 22 hrs by DAPI/FITC staining-based laser fluorescence confocal microscopic analysis; type: functional, cell-based; in short: as §3
A549 [22] = assay: Effect on spindle microtubule dynamics in human A549 cells at 10 uM after 22 hrs by DAPI/FITC staining-based laser fluorescence confocal microscopic analysis
A549 [23] = assay: Cytotoxicity against paclitaxel-resistant human A549 cells after 48 hrs by MTT assay; type: functional, cell-based; conditions: A549, 48 h; in short: as §1
A549 [24] = assay: Antimitotic activity against human A549 cells assessed as cell mitotic arrest at 10 uM after 22 hrs by DAPI/FITC staining-based laser fluorescence confocal microscopic analysis (reference value: 1.1 %); type: functional

With `COc1cc([C@@H]2C[C@]2(CO)C(=O)Nc2ccccc2Cl)cc(OC)c1OC` the IC50 (SW480) was 13.2 µM, the inhibition in vivo at 500 mg/kg (A549 [1]) was 55.9% and the Activity (A549 [2]) was 51.68%. For the same molecule, the IC50 (K562) was 16.9 µM, the Activity (A549 [3]) was 12.53% and the Activity (A549 [4]) was 9.96%. For the same molecule, the Activity (A549 [5]) was 78.7%, the viability at 10 µM (A549 [6]) was 40.9% and the viability at 1 µM (A549 [7]) was 80.2%. The Activity (A549 [8]) was 0.83%, the inhibition in vivo at 100 mg/kg (A549 [9]) was 44.6% and the Activity (A549 [10]) was “Active”. The Activity (A549 [11]) was 79.92%, the Activity (A549 [12]) was 37.4% and the Activity (A549 [13]) was 10.29%. It also gave an Activity (A549 [14]) of 60.85%, a viability at 5 µM (A549 [15]) of 59% and an Activity (A549 [16]) of 1.36%. The Activity (A549 [17]) was 9.85%, the Activity (A549 [18]) was 28.62% and the Activity (A549 [19]) was 53.1%. The Activity (A549 [20]) was “Active”, the Activity (Tubulin (Homo sapiens)) was “Dose-dependent effect” and the EC50 (Tubulin) was 19.7 µM. For the same molecule, the Activity (A549 [21]) was “Active”, the Activity (A549 [22]) was “Active” and the IC50 (A549 [23]) was 5.3 µM. It also gave an Activity (A549 [24]) of 78.8%.
